Test results published in ChEMBL document CHEMBL1142586, “Bisnortriterpenes from Salacia madagascariensis” (J Nat Prod, 2005).
In brackets after ≈: the same amount, converted by molar mass.

What was measured:
Leishmania donovani = experiment: Antileishmanial activity against Leishmania donovani promastigotes after 48 hrs by alamar blue assay; format: functional, organism-based
In short: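 IC50 (µg/mL) was determined in two separate tests against Leishmania donovani, and the mean of the tests was reported. IC90 was also determined.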

Leishmania mexicana = experiment: Antileishmanial activity against Leishmania mexicana; format: functional, organism-based
Staphylococcus aureus [1] = experiment: Antimicrobial activity against Staphylococcus aureus by NCCLS method; format: functional, organism-based
Staphylococcus aureus [2] = experiment: Antimicrobial activity against methicillin-resistant Staphylococcus aureus by NCCLS method; format: functional, organism-based
[3] = tested on: Mycobacterium intracellulare; experiment: Antimicrobial activity against Mycobacterium intracellular by alamar blue test; format: functional, organism-based
Plasmodium falciparum [4] = experiment: Antiplasmodial activity against Plasmodium falciparum D6; format: functional, organism-based
[5] = Selectivity index, ratio of IC50 for african green monkey (Cercopithecus aethiops) Vero cells to IC50 for Plasmodium falciparum D6; format: toxicity, cell-based; conditions: read-out: Selectivity Index
In short: (§1)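 The index was calculated as the VERO (monkey kidney cell line) IC50 divided by the IC50 against the respective P. falciparum clone.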

Plasmodium falciparum [6] = experiment: Antiplasmodial activity against Plasmodium falciparum W2; format: functional, organism-based
[7] = Selectivity index, ratio of IC50 for african green monkey (Cercopithecus aethiops) Vero cells to IC50 for Plasmodium falciparum W2; format: toxicity, cell-based; conditions: read-out: Selectivity Index; in short: as §1
Vero = experiment: Cytotoxicity against african green monkey Vero cells; format: cell-based; conditions: Chlorocebus sabaeus
[8] = Selectivity index, ratio of IC50 for african green monkey VERO cells to IC50 for Leishmania donovani; format: toxicity, cell-based; conditions: read-out: Selectivity Index
In short: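 The index was calculated as the VERO cell IC50 divided by the mean IC50 against L. donovani from the two tests.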

SMILES: C=C1CC[C@]2(C)CC[C@]3(C)C4=CC=C5C(=CC(=O)C(O)=C5C)[C@]4(C)CC[C@@]3(C)[C@@H]2C1 [ISOIGUESTERIN]
- IC50 (Leishmania donovani): 0.032 µg/mL (≈ 0.0791 µM)
- IC90 (Leishmania donovani): 0.055 µg/mL (≈ 0.136 µM)
- IC50 (Leishmania mexicana): 0.035 µg/mL (≈ 0.0865 µM)
- IC50 (Staphylococcus aureus [1]): 0.85 µg/mL (≈ 2.1 µM)
- IC50 (Staphylococcus aureus [2]): 0.85 µg/mL (≈ 2.1 µM)
- IC50 [3]: 4.5 µg/mL (≈ 11.1 µM)
- IC50 (Plasmodium falciparum [4]): 0.2 µg/mL (≈ 0.494 µM)
- selectivity ratio [5]: 3.4
- IC50 (Plasmodium falciparum [6]): 0.17 µg/mL (≈ 0.42 µM)
- selectivity ratio [7]: 3.9
- IC50 (Vero): 1.6 µg/mL (≈ 3.95 µM)
- selectivity ratio [8]: 50

SMILES: C[C@@H]1[C@H](O)[C@@H](C)/C=C/C=C/C=C/C=C/C=C/C=C/C=C/[C@H](O[C@@H]2O[C@H](C)[C@@H](O)[C@H](N)[C@@H]2O)C[C@@H]2O[C@](O)(C[C@@H](O)C[C@@H](O)[C@H](O)CC[C@@H](O)C[C@@H](O)CC(=O)O[C@H]1C)C[C@H](O)[C@H]2C(=O)O [AMPHOTERICIN B]
- IC50 (Leishmania donovani): 0.11 µg/mL (≈ 0.119 µM)
- IC90 (Leishmania donovani): 0.23 µg/mL (≈ 0.249 µM)
- IC50 (Vero): 6.5 µg/mL (≈ 7.03 µM)
- selectivity ratio [8]: 59

SMILES: CC1=C(O)C(=O)C=C2C1=CC=C1[C@@]2(C)CC[C@@]2(C)[C@@H]3C[C@@H](CO)CC[C@]3(C)CC[C@]12C
- IC50 (Leishmania donovani): 0.027 µg/mL (≈ 0.0639 µM)
- IC90 (Leishmania donovani): 0.057 µg/mL (≈ 0.135 µM)
- IC50 (Staphylococcus aureus [1]): 0.65 µg/mL (≈ 1.54 µM)
- IC50 (Staphylococcus aureus [2]): 0.7 µg/mL (≈ 1.66 µM)
- IC50 [3]: 15 µg/mL (≈ 35.5 µM)
- IC50 (Plasmodium falciparum [4]): 0.068 µg/mL (≈ 0.161 µM)
- selectivity ratio [5]: 31
- IC50 (Plasmodium falciparum [6]): 0.068 µg/mL (≈ 0.161 µM)
- selectivity ratio [7]: 31
- IC50 (Vero): 2.1 µg/mL (≈ 4.97 µM)
- selectivity ratio [8]: 31

SMILES: C[C@@H]1CC[C@H]2[C@@H](C)C(=O)O[C@@H]3O[C@@]4(C)CC[C@@H]1[C@]32OO4 [ARTEMISININ]
- IC50 (Plasmodium falciparum [6]): 0.0018 µg/mL (≈ 0.00638 µM)
